In brackets after ≈: the same amount, converted by molar mass.
Assays:
Staphylococcus aureus [1] = assay: Antibacterial activity against Staphylococcus aureus ATCC 6538 after 24 hrs by microdilution method; assay type: functional; conditions: ATCC 6538, 24 h
Outline: (§1)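 Broth microdilution in 96-well plates. Bacterial suspensions were adjusted in sterile saline to 1.0 × 10⁵ CFU/ml, prepared daily and kept at 4 °C. Compound was added to LB broth with 1.0 × 10⁴ CFU per well and shaken at 160 rpm for 24 h at […] (so in the source). MIC is the lowest concentration with no visible growth under a binocular microscope. OD655 was also read. Duplicate, repeated three times.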

Bacillus cereus [2] = assay: Antibacterial activity against clinical isolate of Bacillus cereus after 24 hrs by microdilution method; assay type: functional; outline: as §1
Micrococcus flavus [3] = assay: Antibacterial activity against Micrococcus flavus ATCC 10240 after 24 hrs by microdilution method; assay type: functional; conditions: ATCC 10240, 24 h; outline: as §1
Listeria monocytogenes [4] = assay: Antibacterial activity against Listeria monocytogenes NCTC 7973 after 24 hrs by microdilution method; assay type: functional; conditions: NCTC 7973, 24 h; outline: as §1
Pseudomonas aeruginosa [5] = assay: Antibacterial activity against Pseudomonas aeruginosa ATCC 27853 after 24 hrs by microdilution method; assay type: functional; conditions: ATCC 27853, 24 h; outline: as §1
Salmonella typhimurium [6] = assay: Antibacterial activity against Salmonella Typhimurium ATCC 13311 after 24 hrs by microdilution method; assay type: functional, Salmonella enterica subsp. enterica serovar Typhimurium; conditions: Salmonella enterica, ATCC 13311, 24 h; outline: as §1
Escherichia coli [7] = assay: Antibacterial activity against Escherichia coli ATCC 35210 after 24 hrs by microdilution method; assay type: functional; conditions: ATCC 35210, 24 h; outline: as §1
Enterococcus faecalis [8] = assay: Antibacterial activity against Enterococcus faecalis isolated from human after 24 hrs by microdilution method; assay type: functional; outline: as §1
Staphylococcus aureus [9] = assay: Antibacterial activity against Staphylococcus aureus ATCC 6538 incubated for 24 hrs followed by serial sub-cultivation for 24 hrs by microdilution method; assay type: functional; conditions: ATCC 6538, 24 h
Outline: (§2)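 MBC: after the 24 h LB broth microdilution (1.0 × 10⁴ CFU per well, 160 rpm), wells were serially sub-cultured into fresh broth plates and incubated a further 24 h. MBC is the lowest concentration with no visible growth, taken as 99.5% killing of the original inoculum. Duplicate, repeated three times.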

Bacillus cereus [10] = assay: Antibacterial activity against clinical isolate of Bacillus cereus incubated for 24 hrs followed by serial sub-cultivation for 24 hrs by microdilution; assay type: functional; outline: as §2
Micrococcus flavus [11] = assay: Antibacterial activity against Micrococcus flavus ATCC 10240 incubated for 24 hrs followed by serial sub-cultivation for 24 hrs by microdilution; assay type: functional; conditions: ATCC 10240, 24 h; outline: as §2
Listeria monocytogenes [12] = assay: Antibacterial activity against Listeria monocytogenes NCTC 7973 incubated for 24 hrs followed by serial sub-cultivation for 24 hrs by microdilution; assay type: functional; conditions: NCTC 7973, 24 h; outline: as §2
Pseudomonas aeruginosa [13] = assay: Antibacterial activity against Pseudomonas aeruginosa ATCC 27853 incubated for 24 hrs followed by serial sub-cultivation for 24 hrs by microdilution; assay type: functional; conditions: ATCC 27853, 24 h; outline: as §2
Salmonella typhimurium [14] = assay: Antibacterial activity against Salmonella Typhimurium ATCC 13311 incubated for 24 hrs followed by serial sub-cultivation for 24 hrs by microdilution; assay type: functional, Salmonella enterica subsp. enterica serovar Typhimurium; conditions: Salmonella enterica, ATCC 13311, 24 h; outline: as §2
Escherichia coli [15] = assay: Antibacterial activity against Escherichia coli ATCC 35210 incubated for 24 hrs followed by serial sub-cultivation for 24 hrs by microdilution; assay type: functional; conditions: ATCC 35210, 24 h; outline: as §2
Enterococcus faecalis [16] = assay: Antibacterial activity against Enterococcus faecalis isolated from human incubated for 24 hrs followed by serial sub-cultivation for 24 hrs by microdilution; assay type: functional; outline: as §2
Aspergillus ochraceus [17] = assay: Antifungal activity against Aspergillus ochraceus ATCC 12066 after 72 hrs by serial dilution technique; assay type: functional; conditions: ATCC 12066, 72 h
Outline: (§3)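 Modified microdilution in 96-well plates. Fungi were kept on malt agar at 4 °C. Spores were washed off in sterile 0.85% saline with 0.1% Tween 80. Compounds were dissolved at 1 mg/ml in 5% DMSO with 0.1% Tween 80 and added to malt broth with inoculum. Plates were shaken at 160 rpm for 72 h at 28 °C. Duplicate, repeated three times.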

Aspergillus niger [18] = assay: Antifungal activity against Aspergillus niger ATCC 6275 after 72 hrs by serial dilution technique; assay type: functional; conditions: ATCC 6275, 72 h; outline: as §3
Aspergillus flavus [19] = assay: Antifungal activity against Aspergillus flavus ATCC 9643 after 72 hrs by serial dilution technique; assay type: functional; conditions: ATCC 9643, 72 h; outline: as §3
Talaromyces funiculosus [20] = assay: Antifungal activity against Penicillium funiculosum ATCC 36839 after 72 hrs by serial dilution technique; assay type: functional; conditions: ATCC 36839, 72 h; outline: as §3
Penicillium ochrochloron [21] = assay: Antifungal activity against Penicillium ochrochloron ATCC 9112 after 72 hrs by serial dilution technique; assay type: functional; conditions: ATCC 9112, 72 h; outline: as §3
Trichoderma viride [22] = assay: Antifungal activity against Trichoderma viride IAM 5061 after 72 hrs by serial dilution technique; assay type: functional; conditions: IAM 5061, 72 h; outline: as §3
Candida albicans [23] = assay: Antifungal activity against Candida albicans isolated from human after 72 hrs by serial dilution technique; assay type: functional; outline: as §3
Aspergillus ochraceus [24] = assay: Antifungal activity against Aspergillus ochraceus ATCC 12066 incubated for 72 hrs followed by serial sub-cultivation for 72 hrs by serial dilution technique; assay type: functional; conditions: ATCC 12066, 72 h
Outline: (§4)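 MFC: material from 72 h malt broth microdilution wells was serially sub-cultured into fresh broth plates and incubated a further 72 h at 28 °C. Fungicidal concentration is taken from growth after sub-culture. Duplicate, repeated three times.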

Aspergillus fumigatus [25] = assay: Antifungal activity against Aspergillus fumigatus isolated from human incubated for 72 hrs followed by serial sub-cultivation for 72 hrs by serial dilution technique; assay type: functional; outline: as §4
Aspergillus niger [26] = assay: Antifungal activity against Aspergillus niger ATCC 6275 incubated for 72 hrs followed by serial sub-cultivation for 72 hrs by serial dilution technique; assay type: functional; conditions: ATCC 6275, 72 h; outline: as §4
Aspergillus flavus [27] = assay: Antifungal activity against Aspergillus flavus ATCC 9643 incubated for 72 hrs followed by serial sub-cultivation for 72 hrs by serial dilution technique; assay type: functional; conditions: ATCC 9643, 72 h; outline: as §4
Talaromyces funiculosus [28] = assay: Antifungal activity against Penicillium funiculosum ATCC 36839 incubated for 72 hrs followed by serial sub-cultivation for 72 hrs by serial dilution technique; assay type: functional; conditions: ATCC 36839, 72 h; outline: as §4
Penicillium ochrochloron [29] = assay: Antifungal activity against Penicillium ochrochloron ATCC 9112 incubated for 72 hrs followed by serial sub-cultivation for 72 hrs by serial dilution technique; assay type: functional; conditions: ATCC 9112, 72 h; outline: as §4
Trichoderma viride [30] = assay: Antifungal activity against Trichoderma viride IAM 5061 incubated for 72 hrs followed by serial sub-cultivation for 72 hrs by serial dilution technique; assay type: functional; conditions: IAM 5061, 72 h; outline: as §4
Candida albicans [31] = assay: Antifungal activity against Candida albicans isolated from human incubated for 72 hrs followed by serial sub-cultivation for 72 hrs by serial dilution technique; assay type: functional; outline: as §4
Pseudomonas aeruginosa [32] = assay: Ratio of ampicillin MIC to compound MIC for Pseudomonas aeruginosa ATCC 27853; assay type: functional
Aspergillus ochraceus [33] = assay: Ratio of bifonazole to compound for Aspergillus ochraceus ATCC 12066; assay type: functional
Aspergillus niger [34] = assay: Ratio of bifonazole to compound for Aspergillus niger ATCC 6275; assay type: functional
Talaromyces funiculosus [35] = assay: Ratio of bifonazole to compound for Penicillium funiculosum ATCC 36839; assay type: functional
Penicillium ochrochloron [36] = assay: Ratio of bifonazole to compound for Penicillium ochrochloron ATCC 9112; assay type: functional
Trichoderma viride [37] = assay: Ratio of bifonazole to compound for Trichoderma viride IAM 5061; assay type: functional
Candida albicans [38] = assay: Ratio of bifonazole to compound for Candida albicans isolated from human; assay type: functional
Aspergillus ochraceus [39] = assay: Ratio of ketoconazole to compound for Aspergillus ochraceus ATCC 12066; assay type: functional
Aspergillus fumigatus [40] = assay: Ratio of ketoconazole to compound for Aspergillus fumigatus isolated from human; assay type: functional
Penicillium ochrochloron [41] = assay: Ratio of ketoconazole to compound for Penicillium ochrochloron ATCC 9112; assay type: functional
Candida albicans [42] = assay: Ratio of ketoconazole to compound for Candida albicans isolated from human; assay type: functional
Aspergillus ochraceus [43] = assay: Antifungal activity against Aspergillus ochraceus after 72 hrs by serial dilution technique

MIC (Staphylococcus aureus [1]): 81.7 µM (≈ 25.1 µg/mL)
MIC (Bacillus cereus [2]): 32.7 µM (≈ 10 µg/mL)
MIC (Micrococcus flavus [3]): 65.3 µM (≈ 20 µg/mL)
MIC (Listeria monocytogenes [4]): 98.1 µM (≈ 30.1 µg/mL)
MIC (Pseudomonas aeruginosa [5]): 48.9 µM (≈ 15 µg/mL)
MIC (Salmonella typhimurium [6]): 48.9 µM (≈ 15 µg/mL)
MIC (Escherichia coli [7]): 48.9 µM (≈ 15 µg/mL)
MIC (Enterococcus faecalis [8]): 48.9 µM (≈ 15 µg/mL)
MIC (Aspergillus ochraceus [17]): 32.7 µM (≈ 10 µg/mL)
MIC (Aspergillus niger [18]): 49 µM (≈ 15 µg/mL)
MIC (Aspergillus flavus [19]): 49 µM (≈ 15 µg/mL)
MIC (Talaromyces funiculosus [20]): 32.7 µM (≈ 10 µg/mL)
MIC (Penicillium ochrochloron [21]): 32.7 µM (≈ 10 µg/mL)
MIC (Trichoderma viride [22]): 32.7 µM (≈ 10 µg/mL)
MIC (Candida albicans [23]): 32.7 µM (≈ 10 µg/mL)
MIC (Aspergillus ochraceus [43]): 49 µM (≈ 15 µg/mL)
Structure (SMILES): CCNc1nc(C)c(C(=O)/C=C/c2ccccc2Cl)s1
MBC (Staphylococcus aureus [9]): 98.1 µM (≈ 30.1 µg/mL)
MBC (Bacillus cereus [10]): 65.3 µM (≈ 20 µg/mL)
MBC (Micrococcus flavus [11]): 98.1 µM (≈ 30.1 µg/mL)
MBC (Listeria monocytogenes [12]): 114 µM (≈ 35.1 µg/mL)
MBC (Pseudomonas aeruginosa [13]): 61.1 µM (≈ 18.7 µg/mL)
MBC (Salmonella typhimurium [14]): 61.1 µM (≈ 18.7 µg/mL)
MBC (Escherichia coli [15]): 61.1 µM (≈ 18.7 µg/mL)
MBC (Enterococcus faecalis [16]): 61.1 µM (≈ 18.7 µg/mL)
MFC (Aspergillus ochraceus [24]): 49 µM (≈ 15 µg/mL)
MFC (Aspergillus fumigatus [25]): 65.3 µM (≈ 20 µg/mL)
MFC (Aspergillus niger [26]): 65.3 µM (≈ 20 µg/mL)
MFC (Aspergillus flavus [27]): 65.3 µM (≈ 20 µg/mL)
MFC (Talaromyces funiculosus [28]): 65.3 µM (≈ 20 µg/mL)
MFC (Penicillium ochrochloron [29]): 65.3 µM (≈ 20 µg/mL)
MFC (Trichoderma viride [30]): 65.3 µM (≈ 20 µg/mL)
MFC (Candida albicans [31]): 65.3 µM (≈ 20 µg/mL)
Ratio (Pseudomonas aeruginosa [32]): 10
Ratio (Aspergillus ochraceus [33]): 10
Ratio (Aspergillus niger [34]): 10
Ratio (Talaromyces funiculosus [35]): 10
Ratio (Penicillium ochrochloron [36]): 10
Ratio (Trichoderma viride [37]): 10
Ratio (Candida albicans [38]): 10
Ratio (Aspergillus ochraceus [39]): 10
Ratio (Aspergillus fumigatus [40]): 10
Ratio (Penicillium ochrochloron [41]): 10
Ratio (Candida albicans [42]): 10
